According to ChEMBL document CHEMBL2163331, “Multidrug resistance reversal and apoptosis induction in human colon cancer cells by some flavonoids present in citrus plants” (J Nat Prod, 2012):
Activity calls are given as the source filed them. The rule behind the calls is not given here.

Key:
LoVo [1] = assay: Induction of apoptosis in human drug-sensitive LoVo cells assessed as necrotic cells at 100 uM after 48 hrs by annexin-V and propidium iodide staining based flow cytometry (reference value: 10.44 +/- 3.23%); type: functional
LoVo/DX = assay: Cytotoxicity against human drug-resistant LoVo/DX cells after 72 hrs by SRB assay; type: functional, cell-based
How it was run: (§1)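 Cells seeded at 30 000/well, attached 60 min at 37 °C, then compound added in an equal volume of medium and incubated 72 h. Read by sulforhodamine B at A492. Survival = A492 treated / A492 medium-only control × 100%. DMSO was at most 0.3% in samples. Triplicate experiments, means ± SD, Student's t test.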

LoVo [2] = assay: Induction of apoptosis in human drug-sensitive LoVo cells assessed as apoptotic cells at 100 uM after 48 hrs by annexin-V and propidium iodide staining based flow cytometry (reference value: 6.68 +/- 1.77%); type: functional
LoVo [3] = assay: Cytotoxicity against human drug-sensitive LoVo cells after 72 hrs by SRB assay; type: functional, cell-based; how it was run: as §1
[4] = target: T1, ATP-dependent translocase ABCB1 (Homo sapiens, UniProt P08183); assay: Inhibition of p-glycoprotein in human LoVo/DX cells assessed accumulation of rhodamine 123 at 5 to 100 uM after 60 mins by fluorescence assay; conditions: 1 h
[5] = Induction of apoptosis in human […] cells assessed as apoptotic cells at 100 uM after 48 hrs by annexin-V and propidium iodide staining based flow cytometry (reference value: 6.16 +/- 1.67%); type: functional
[6] = Induction of apoptosis in human […] cells assessed as necrotic cells at 100 uM after 48 hrs by annexin-V and propidium iodide staining based flow cytometry (reference value: 9.57 +/- 2.83%); type: functional
LoVo [7] = assay: Induction of apoptosis in human drug-sensitive LoVo cells assessed as necrotic cells at 25 uM after 48 hrs by annexin-V and propidium iodide staining based flow cytometry (reference value: 10.44 +/- 3.23%); type: functional
[8] = target: T1, ATP-dependent translocase ABCB1; assay: Inhibition of p-glycoprotein in human LoVo/DX cells assessed as potentiation of doxorubicin-induced cytotoxicity at 5 uM after 72 hrs by SRB assay; type: cell-based
How it was run: (§2)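 Doxorubicin cytotoxicity measured with and without 5 μM modulator by SRB over 72 h. Cells seeded at 30 000/well and attached 60 min at 37 °C before treatment. Survival taken as A492 treated / A492 control × 100%. Three experiments, means ± SD, Student's t test (p < 0.05).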

LoVo [9] = assay: Induction of apoptosis in human drug-sensitive LoVo cells assessed as activation of caspase-3 at 75 uM after 48 hrs relative to control; type: functional
How it was run: (§3)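 Cells seeded at 800 000/well and allowed to attach 24 h. Compound added in fresh medium, then 48 h incubation. Cells scraped and centrifuged, and caspase-3 activity measured colorimetrically by pNA release from DEVD-pNA (A405) with a kit. Result expressed as a ratio to a medium-only control. Triplicate, means ± SD.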

[10] = Induction of apoptosis in human […] cells assessed as activation of caspase-3 at 100 uM after 48 hrs relative to control; type: functional; how it was run: as §3
LoVo [11] = assay: Inhibition of doxorubicin intracellular accumulation in human LoVo cells at 100 uM after 60 mins by fluorescence assay; type: functional, cell-based
How it was run: (§4)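 Cells seeded at 15 000/well and cultured 48 h. Fresh F12 medium with 50 μM doxorubicin (plus 100 μM modulator) added for 60 min at 37 °C. Cells washed, then imaged by fluorescence microscopy (40× objective, excitation 528−553 nm, emission 578−633 nm) under identical illumination.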

[12] = Induction of apoptosis in human […] cells assessed as necrotic cells at 25 uM after 48 hrs by annexin-V and propidium iodide staining based flow cytometry (reference value: 9.57 +/- 2.83%); type: functional
[13] = Induction of apoptosis in human […] cells assessed as apoptotic cells at 25 uM after 48 hrs by annexin-V and propidium iodide staining based flow cytometry (reference value: 6.16 +/- 1.67%); type: functional
LoVo [14] = assay: Induction of apoptosis in human drug-sensitive LoVo cells assessed as apoptotic cells at 75 uM after 48 hrs by annexin-V and propidium iodide staining based flow cytometry (reference value: 6.68 +/- 1.77%); type: functional
[15] = target: T1, ATP-dependent translocase ABCB1; assay: Inhibition of p-glycoprotein in human LoVo/DX cells assessed nuclear accumulation of doxorubicin at 100 uM after 60 mins by fluorescence assay; type: cell-based; conditions: 1 h; how it was run: as §4
[16] = Induction of apoptosis in human […] cells assessed as necrotic cells at 75 uM after 48 hrs by annexin-V and propidium iodide staining based flow cytometry (reference value: 9.57 +/- 2.83%); type: functional
LoVo [17] = assay: Induction of apoptosis in human drug-sensitive LoVo cells assessed as apoptotic cells at 25 uM after 48 hrs by annexin-V and propidium iodide staining based flow cytometry (reference value: 6.68 +/- 1.77%); type: functional
LoVo [18] = assay: Induction of apoptosis in human drug-sensitive LoVo cells assessed as activation of caspase-3 at 100 uM after 48 hrs relative to control; type: functional; how it was run: as §3
[19] = target: T1, ATP-dependent translocase ABCB1; assay: Inhibition of p-glycoprotein in human LoVo/DX cells assessed accumulation of rhodamine 123 at 75 to 100 uM after 60 mins by fluorescence assay; type: cell-based; conditions: 1 h
How it was run: (§5)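 Cells at 300 000/mL in serum- and phenol red-free medium, preincubated 15 min at room temperature with modulator (5−100 μM). Rhodamine 123 then added (final 2 μM) for 60 min at 37 °C. Washed cells read by flow cytometry (488 nm excitation, 530/30 nm), 5000 events. FIR = (LoVo/Dx treated/control)/(LoVo treated/control). Triplicate.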

LoVo [20] = assay: Inhibition of rhodamine 123 accumulation in human LoVo cells at 75 to 100 uM after 60 mins by fluorescence assay; type: functional, cell-based; how it was run: as §5
[21] = Induction of apoptosis in human […] cells assessed as apoptotic cells at 75 uM after 48 hrs by annexin-V and propidium iodide staining based flow cytometry (reference value: 6.16 +/- 1.67%); type: functional
LoVo [22] = assay: Induction of apoptosis in human drug-sensitive LoVo cells assessed as necrotic cells at 75 uM after 48 hrs by annexin-V and propidium iodide staining based flow cytometry (reference value: 10.44 +/- 3.23%); type: functional
LoVo [23] = assay: Potentiation of doxorubicin-induced cytotoxicity in human LoVo cells at 5 uM after 72 hrs by SRB assay; type: functional, cell-based; how it was run: as §2
LoVo [24] = assay: Induction of apoptosis in human drug-sensitive LoVo cells assessed as activation of caspase-3 at 25 uM after 48 hrs relative to control; type: functional; how it was run: as §3
[25] = Induction of apoptosis in human […] cells assessed as activation of caspase-3 at 75 uM after 48 hrs relative to control; type: functional; how it was run: as §3
[26] = Induction of apoptosis in human […] cells assessed as activation of caspase-3 at 25 uM after 48 hrs relative to control; type: functional; how it was run: as §3
LoVo [27] = assay: Induction of apoptosis in human drug-sensitive LoVo cells assessed as necrotic cells at 15 uM after 48 hrs by annexin-V and propidium iodide staining based flow cytometry (reference value: 10.44 +/- 3.23%); type: functional
LoVo [28] = assay: Induction of apoptosis in human drug-sensitive LoVo cells assessed as apoptotic cells at 15 uM after 48 hrs by annexin-V and propidium iodide staining based flow cytometry (reference value: 6.68 +/- 1.77%); type: functional
[29] = Induction of apoptosis in human […] cells assessed as apoptotic cells at 15 uM after 48 hrs by annexin-V and propidium iodide staining based flow cytometry (reference value: 6.16 +/- 1.67%); type: functional
[30] = Induction of apoptosis in human […] cells assessed as necrotic cells at 15 uM after 48 hrs by annexin-V and propidium iodide staining based flow cytometry (reference value: 9.57 +/- 2.83%); type: functional
[31] = Induction of apoptosis in human […] cells assessed as activation of caspase-3 at 15 uM after 48 hrs relative to control; type: functional
How it was run: (§6)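 LoVo (sensitive) or LoVo/Dx (doxorubicin-selected; kept in 100 ng/mL doxorubicin) cells, 800 000/well, attached 24 h, then exposed to compound in fresh medium for 48 h. Cells scraped and pelleted. Caspase-3 activity read colorimetrically at A405 as pNA released from DEVD-pNA (commercial kit). Reported as ratio of treated to medium-only control. Triplicate, means ± SD, Student's t test.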

LoVo [32] = assay: Induction of apoptosis in human drug-sensitive LoVo cells assessed as activation of caspase-3 at 15 uM after 48 hrs relative to control; type: functional; how it was run: as §6

T1 sequence (P08183 whole entry): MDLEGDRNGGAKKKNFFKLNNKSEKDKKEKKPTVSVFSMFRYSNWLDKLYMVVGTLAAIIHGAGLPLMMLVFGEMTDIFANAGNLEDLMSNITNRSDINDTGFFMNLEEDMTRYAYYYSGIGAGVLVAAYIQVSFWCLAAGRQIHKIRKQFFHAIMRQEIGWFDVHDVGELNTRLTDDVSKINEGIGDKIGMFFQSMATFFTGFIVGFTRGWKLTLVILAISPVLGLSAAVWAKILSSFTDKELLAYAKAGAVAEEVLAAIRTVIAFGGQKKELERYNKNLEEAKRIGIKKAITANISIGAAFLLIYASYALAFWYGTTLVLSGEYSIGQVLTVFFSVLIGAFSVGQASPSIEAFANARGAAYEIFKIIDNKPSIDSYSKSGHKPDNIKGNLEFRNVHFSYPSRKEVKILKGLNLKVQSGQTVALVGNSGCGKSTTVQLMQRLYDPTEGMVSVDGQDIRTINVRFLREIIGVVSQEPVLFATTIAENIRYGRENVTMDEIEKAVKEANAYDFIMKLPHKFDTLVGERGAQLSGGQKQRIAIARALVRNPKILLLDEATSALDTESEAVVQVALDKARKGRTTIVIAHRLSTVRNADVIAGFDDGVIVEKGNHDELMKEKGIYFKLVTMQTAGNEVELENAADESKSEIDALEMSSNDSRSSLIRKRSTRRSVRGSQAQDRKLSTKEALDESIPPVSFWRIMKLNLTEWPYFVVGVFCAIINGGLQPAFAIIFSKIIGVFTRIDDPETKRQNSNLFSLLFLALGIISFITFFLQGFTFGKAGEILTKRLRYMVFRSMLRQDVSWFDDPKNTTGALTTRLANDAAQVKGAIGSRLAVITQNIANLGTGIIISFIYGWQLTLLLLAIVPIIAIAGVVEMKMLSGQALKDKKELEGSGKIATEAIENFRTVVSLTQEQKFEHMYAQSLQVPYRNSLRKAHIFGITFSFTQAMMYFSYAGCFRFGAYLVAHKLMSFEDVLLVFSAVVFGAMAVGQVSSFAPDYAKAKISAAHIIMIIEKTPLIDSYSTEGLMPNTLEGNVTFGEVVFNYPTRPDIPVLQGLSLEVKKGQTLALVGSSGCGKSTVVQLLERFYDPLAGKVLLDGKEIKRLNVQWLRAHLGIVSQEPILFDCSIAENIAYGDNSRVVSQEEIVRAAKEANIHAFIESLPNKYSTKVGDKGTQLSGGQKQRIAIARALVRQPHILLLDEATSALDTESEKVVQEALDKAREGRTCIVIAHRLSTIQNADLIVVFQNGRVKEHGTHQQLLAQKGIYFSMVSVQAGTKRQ

SMILES	Activity (LoVo [1])	Activity (LoVo/DX)	Activity (LoVo [2])	Activity (LoVo [3])	inhibition (INH) [4]	Activity [5]	Activity [6]	further results
O=C1c2c(O)cc(O)cc2O[C@H](c2ccc(O)cc2)[C@H]1O [DIHYDROKAEMPFEROL]	10.02%	Active	10.96%	Active	Not Active	9.38%	6.83%	
COc1ccc(-c2cc(=O)c3c(OC)c(OC)c(OC)c(OC)c3o2)cc1 [TANGERETIN]	23.75%	Active	15.19%	Active		23.05%	21.75%	Activity (LoVo [7]): 25.82%; Activity [8]: Active; Ratio (LoVo [9]): 2.06; Ratio [10]: 2.71; inhibition (LoVo [11]): inactive; Activity [12]: 17.55%; Activity [13]: 13.87%; Activity (LoVo [14]): 12.83%; inhibition (INH) [15]: Active; Activity [16]: 17.45%; Activity (LoVo [17]): 11.57%; Ratio (LoVo [18]): 2.17; inhibition (INH) [19]: Active; inhibition (LoVo [20]): inactive; Activity [21]: 13.35%; Activity (LoVo [22]): 29.61%; Activity (LoVo [23]): inactive; Ratio (LoVo [24]): 1.04; Ratio [25]: 2.37; Ratio [26]: 2.08
O=C1C[C@@H](c2ccc(O)cc2)Oc2cc(O)cc(O)c21 [NARINGENIN]	8.16%	Active	15.44%	Active	Not Active	6.98%	5.65%	
COc1cc(O)c2c(c1)O[C@H](c1ccc(O)cc1)CC2=O [SAKURANETIN]	25.28%	Active	18.16%	Active	Not Active	4.87%	18.89%	
COc1ccc([C@@H]2CC(=O)c3c(O)cc(OC)cc3O2)cc1	17.82%	Active	14.1%	Active	Not Active	9.67%	17.74%	
CC[C@@]1(O)C(=O)OCc2c1cc1n(c2=O)Cc2cc3ccccc3nc2-1 [CAMPTOTHECIN]								Activity (LoVo [27]): 23.81%; Activity (LoVo [28]): 17.61%; Activity [29]: 17.56%; Activity [30]: 17.96%; Ratio [31]: 3.83; Ratio (LoVo [32]): 3.4
